# How the values were obtained:
# Candida albicans = test: Antifungal activity against Candida albicans ATCC 90027 after 48 hrs by broth microdilution method; format: functional; settings: ATCC 90027, 48 h
# Vero = test: Cytotoxicity against african green monkey Vero cells by MTT assay; format: cell-based; settings: Chlorocebus sabaeus
# Method in brief: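 Vero cells were exposed to compound stocks made in DMSO and serially diluted 2-fold in RPMI 1640 medium. The top test concentration varied between compounds because of limited solubility. MTT read-out followed the kit manufacturer's protocol.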
SMILES,MIC (Candida albicans) [µg/mL],IC50 (Vero) [µg/mL]
O=[N+]([O-])c1cn(CC(O)c2ccc(Cl)cc2)c(Br)n1 (racemic),> 256,> 100
O=[N+]([O-])c1cn(CC(O)c2ccc(Cl)cc2Cl)cn1 (racemic),> 256,> 250
Cc1nc([N+](=O)[O-])cn1CC(O)c1ccc(Cl)cc1Cl (racemic),> 256,> 250
O=[N+]([O-])c1cn(CC(O)c2ccc(Cl)cc2Cl)c(Br)n1 (racemic),> 256,100
O=[N+]([O-])c1cn(CC(O)c2ccc(F)cc2F)cn1 (racemic),> 256,292
O=[N+]([O-])c1cn(CC(O)c2ccc(F)cc2F)c(Br)n1 (racemic),> 256,> 200
O=[N+]([O-])c1cn(CC(O)c2ccc(F)cc2)c(Br)n1 (racemic),> 256,> 100
O=[N+]([O-])c1ccc(C(O)Cn2cc([N+](=O)[O-])nc2Br)cc1 (racemic),> 256,> 100
O=[N+]([O-])c1cn(CC(O)c2ccc(-c3ccccc3)cc2)c(Br)n1 (racemic),> 256,> 100
O=[N+]([O-])c1cn(CC(O)c2ccccc2)c(Br)n1 (racemic),> 256,> 100
Cc1ccc(C(O)Cn2cc([N+](=O)[O-])nc2Br)c(C)c1 (racemic),> 256,22
O=[N+]([O-])c1cn(CC(OCc2ccc(Cl)cc2)c2ccc(Cl)cc2Cl)cn1 (racemic),> 256,> 16
Cc1nc([N+](=O)[O-])cn1CC(OCc1ccc(Cl)cc1)c1ccc(Cl)cc1Cl (racemic),> 256,> 31
O=[N+]([O-])c1cn(CC(OCc2ccc(Cl)cc2)c2ccc(Cl)cc2Cl)c(Br)n1 (racemic),> 256,> 62.5
O=[N+]([O-])c1cn(CC(OCc2ccc(Cl)cc2)c2ccc(F)cc2F)cn1 (racemic),> 256,> 25
O=[N+]([O-])c1cn(CC(OCc2ccc(Cl)cc2)c2ccc(F)cc2F)c(Br)n1 (racemic),> 256,> 25
O=[N+]([O-])c1cn(CC(OCc2ccccc2F)c2ccc(Cl)cc2Cl)cn1 (racemic),> 256,> 63
O=[N+]([O-])c1cn(CC(OCc2ccc(F)cc2)c2ccc(Cl)cc2Cl)cn1 (racemic),> 256,> 16
O=[N+]([O-])c1cn(CC(OCc2ccccc2F)c2ccc(Cl)cc2Cl)c(Br)n1 (racemic),> 256,> 63
O=[N+]([O-])c1cn(CC(OCc2ccc(F)cc2)c2ccc(Cl)cc2Cl)c(Br)n1 (racemic),> 256,> 16
O=[N+]([O-])c1cn(CC(OCc2ccc(F)cc2F)c2ccc(Cl)cc2Cl)cn1 (racemic),> 256,> 25
O=[N+]([O-])c1cn(CC(OCc2cc(F)ccc2F)c2ccc(Cl)cc2Cl)cn1 (racemic),> 256,> 25
O=[N+]([O-])c1cn(CC(OCc2ccc(OC(F)(F)F)cc2)c2ccc(Cl)cc2Cl)cn1 (racemic),> 256,> 25
O=[N+]([O-])c1cn(CC(OCc2cc(F)cc(F)c2)c2ccc(Cl)cc2Cl)cn1 (racemic),> 256,> 25
O=[N+]([O-])c1cn(CC(OCc2cc(F)cc(F)c2)c2ccc(Cl)cc2Cl)c(Br)n1 (racemic),> 256,> 6

SMILES,MIC (Candida albicans) [µg/mL],IC50 (Vero) [µg/mL]
O=[N+]([O-])c1cn(CC(OCc2ccc(F)cc2)c2ccc(F)cc2F)cn1 (racemic),> 256,> 50
O=[N+]([O-])c1cn(CC(OCc2ccc(OC(F)(F)F)cc2)c2ccc(F)cc2F)cn1 (racemic),> 256,> 50
O=[N+]([O-])c1cn(CC(OCc2cc(F)cc(F)c2)c2ccc(F)cc2F)cn1 (racemic),> 256,> 50
COc1nc([N+](=O)[O-])cn1CC(O)c1ccc(Cl)cc1Cl (racemic),> 256,100
COc1nc([N+](=O)[O-])cn1CC(O)c1ccc(F)cc1F (racemic),> 256,> 100
COc1nc([N+](=O)[O-])cn1CC(O)c1ccc(F)cc1 (racemic),> 256,> 100
COc1nc([N+](=O)[O-])cn1CC(O)c1ccc(Cl)cc1 (racemic),> 256,> 100
COc1nc([N+](=O)[O-])cn1CC(O)c1ccc([N+](=O)[O-])cc1 (racemic),> 256,> 100
COc1nc([N+](=O)[O-])cn1CC(O)c1ccc(-c2ccccc2)cc1 (racemic),> 256,> 100
CSc1nc([N+](=O)[O-])cn1CC(O)c1ccc(Cl)cc1Cl (racemic),> 256,59
COc1nc([N+](=O)[O-])cn1CC(O)c1ccccc1 (racemic),> 256,> 100
COc1nc([N+](=O)[O-])cn1CC(O)c1ccc(C)cc1C (racemic),> 256,84
COc1nc([N+](=O)[O-])cn1CC(OCc1ccc(Cl)cc1)c1ccc(Cl)cc1Cl (racemic),> 256,> 8
CSc1nc([N+](=O)[O-])cn1CC(OCc1ccc(F)cc1)c1ccc(Cl)cc1Cl (racemic),> 256,> 13
COc1nc([N+](=O)[O-])cn1CC(OCc1ccc(OC(F)(F)F)cc1)c1ccc(Cl)cc1Cl (racemic),> 256,> 13
COc1nc([N+](=O)[O-])cn1CC(OCc1ccc(Cl)cc1)c1ccc(F)cc1F (racemic),> 256,> 13
COc1nc([N+](=O)[O-])cn1CC(OCc1ccc(F)cc1)c1ccc(F)cc1F (racemic),> 256,> 25
COc1nc([N+](=O)[O-])cn1CC(OCc1ccc(OC(F)(F)F)cc1)c1ccc(F)cc1F (racemic),> 256,> 25
COc1nc([N+](=O)[O-])cn1CC(OCc1cc(F)cc(F)c1)c1ccc(Cl)cc1Cl (racemic),> 256,> 50
COc1nc([N+](=O)[O-])cn1CC(OCc1ccc(F)cc1)c1ccc(Cl)cc1Cl (racemic),> 256,> 13
CSc1nc([N+](=O)[O-])cn1CC(OCc1ccc(Cl)cc1)c1ccc(Cl)cc1Cl (racemic),> 256,> 13
CSc1nc([N+](=O)[O-])cn1CC(OCc1cc(F)cc(F)c1)c1ccc(Cl)cc1Cl (racemic),> 256,> 135
CSc1nc([N+](=O)[O-])cn1CC(OCc1ccc(Cl)cc1)c1ccc(F)cc1F (racemic),> 256,> 13
Clc1ccc(COC(Cn2ccnc2)c2ccc(Cl)cc2Cl)cc1 (stereo not drawn) [ECONAZOLE],16,–
O=[N+]([O-])c1cn2c(n1)OC[C@@H](OCc1ccc(OC(F)(F)F)cc1)C2 [PRETOMANID],> 256,–
